Most compounds without a hit are left out; they make up all but 3.5% or so of the library.
HIV Env fusion = inhibitors of HIV-1 Env-driven cell-cell fusion, primary screen, HeLa-JRFL effector, CEM21 target cells, luciferase; 360,000 tested, 1.1% active; inhibition, % at 12.3 µM; AID 651610, 2012;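 active = mean replicate inhibition score of at least 50 and every replicate individually at or above 50; inconclusive = only one of the two criteria met; inactive = mean below 50 and not all replicates reaching 50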;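 note: 0% = plate neutral controls and 100% = maraviroc near 300 nM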
Wnt bcat act = Wnt/beta-catenin pathway activators, primary screen, cell-based, plate reader, single point | Wnt/beta-catenin reporter cell assay, activator | activation, % at 9.35 µM | 300,000 tested, 1.2% active; in the data active = activation above about 30%, passing the limit was not always enough; inconclusive = no clear call, values can overlap the other calls;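 note: 0% = neutral control wells and 100% = positive control wells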
ERAP1 HTS inh = human ERAP1 aminopeptidase inhibitors, primary screen, biochemical, single point, plate reader. inhibition, % at 10.7 µM. Endoplasmic reticulum aminopeptidase 1 (Homo sapiens), Q9NZ08. recombinant ERAP1, Leu-AMC fluorescence, 60 min. AID 652197, 2013. 340,000 tested, 0.15% active;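 active = mean replicate inhibition of at least 30%, or all replicates individually reaching that 30% level; inactive = mean below 30% and not every replicate reaching it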;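 note: 0% = neutral control wells and 100% = L-leucinethiol positive control wells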
Target sequence (Q9NZ08 whole entry, looked up): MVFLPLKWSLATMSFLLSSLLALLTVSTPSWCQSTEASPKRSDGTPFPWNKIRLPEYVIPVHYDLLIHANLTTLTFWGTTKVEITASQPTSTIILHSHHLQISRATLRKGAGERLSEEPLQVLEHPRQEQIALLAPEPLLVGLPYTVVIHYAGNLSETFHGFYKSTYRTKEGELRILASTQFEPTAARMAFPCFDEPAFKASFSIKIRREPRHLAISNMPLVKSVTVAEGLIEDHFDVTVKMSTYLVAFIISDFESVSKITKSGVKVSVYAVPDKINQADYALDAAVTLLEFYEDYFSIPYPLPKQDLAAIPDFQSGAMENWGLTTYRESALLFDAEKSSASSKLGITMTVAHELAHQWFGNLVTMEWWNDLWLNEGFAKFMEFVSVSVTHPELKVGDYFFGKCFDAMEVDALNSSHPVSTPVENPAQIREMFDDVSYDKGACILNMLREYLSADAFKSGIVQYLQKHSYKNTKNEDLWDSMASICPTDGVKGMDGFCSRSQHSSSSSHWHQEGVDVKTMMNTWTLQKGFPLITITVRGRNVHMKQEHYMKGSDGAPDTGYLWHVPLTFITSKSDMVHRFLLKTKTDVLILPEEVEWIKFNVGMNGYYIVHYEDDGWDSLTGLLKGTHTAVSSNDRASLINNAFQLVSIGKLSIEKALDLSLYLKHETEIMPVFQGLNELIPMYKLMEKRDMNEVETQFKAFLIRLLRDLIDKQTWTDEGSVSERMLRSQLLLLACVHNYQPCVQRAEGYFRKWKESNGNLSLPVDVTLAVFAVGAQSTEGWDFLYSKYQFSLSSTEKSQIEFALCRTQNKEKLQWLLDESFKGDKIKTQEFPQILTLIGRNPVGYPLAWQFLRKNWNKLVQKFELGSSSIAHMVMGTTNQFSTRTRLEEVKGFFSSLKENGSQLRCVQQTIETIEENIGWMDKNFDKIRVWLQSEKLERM
Cneo AK release = Cryptococcus neoformans cell lysis inducers, primary screen, AK release luminescence, single concentration; lysis activity, % at 15 µM; C. neoformans lysis, adenylate kinase release luminescence, 4 h; normalised: neutral wells 0, clomiphene wells 100; AID 651654, 2012; 360,000 tested, 0.2% active;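 active = mean lysis activity across replicates of at least 80%, whatever share of replicates individually reach that level; inactive = mean lysis activity below 80%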
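Assay system: Cryptococcus neoformans yeast cells / Dosing: single-point compound dose / Timing: 4 h at 37 °C static, read 1 h later / Measured by: luminescence of released adenylate kinase using an AK detection reagent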
esBAF inh = Bmi1 luciferase reporter increase in mESCs, primary screen, esBAF inhibitor project, mouse ES cells, Bmi1 luciferase knock-in, single point | AID 602393, 2012 | reporter increase, % at 12.5 µM | 24 h; 100% = twice the neutral-well signal | 350,000 tested, 2% active; in the data active = activation above about 40%; inconclusive = no clear call, values can overlap the other calls;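 note: 0% = median of the plate's neutral control wells and 100% = double that signal; a rise in the Bmi1 reporter signal indicates esBAF inhibition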
MITF act = activators of MITF-driven TRPM1 promoter reporter, primary screen, cell-based, SK-MEL-5, luciferase, single point. SK-MEL-5 TRPM1-promoter luciferase, 24 h; % of positive control, neutral wells = 0. activation, % at 12.5 µM. 300,000 tested, 0.75% active. AID 588334, 2011;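 active = mean activation of at least 80% with every replicate also reaching 80%; inconclusive = mean reaches 80% but some replicate falls short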;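 note: 0% = neutral control wells and 100% = parthenolide positive control wells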
* hit, by the source's call; ? = inconclusive; . = not tested or not shown; ! = not active in a repeat; [ ] = remark or other dose.

SMILES	HIV Env fusion	Wnt bcat act	ERAP1 HTS inh	Cneo AK release	esBAF inh	MITF act
COc1cccc(S(=O)(=O)N[C@@H]2C=C[C@H](CC(=O)NCc3ccc(Cl)cc3)O[C@@H]2CO)c1	.	.	3	.	.	.
C[C@H](CO)N1C[C@H](C)[C@@H](CN(C)C(=O)NC2CCCCC2)Oc2ccc(NC(=O)Nc3ccc4c(c3)OCO4)cc2C1=O	-5[16.7 µM]	.	0	0	2	.
COCC(=O)Nc1c(C(=O)Nc2ccc3c(c2)OCO3)oc2ccccc12	-52	27	-2	3	63*	59
CCC(C)(C)c1ccc2c(c1)C(=O)c1ccccc1C2=O	-146	39*	.	-16	6	41
O=C(N/N=C/C(Cl)=C/c1ccccc1)c1cnccn1	.	.	.	2	24	52
C[C@@H]1CCCCO[C@@H](CN(C)C(=O)CCC(F)(F)F)[C@@H](C)CN([C@@H](C)CO)C(=O)c2cc(NC(=O)c3ccccc3)ccc2O1	-33[16.7 µM]	.	-7	-1	-10	.
C[C@@H]1CN([C@@H](C)CO)C(=O)c2cc(NC(=O)CCCN(C)C)ccc2O[C@@H](C)CCCCO[C@H]1CN(C)CC1CCCCC1	-2[16.7 µM]	.	8	0	-6	.
Cc1ccc(-c2ccc(C(=O)Nc3cccc(F)c3)o2)c2ccccc12	-17	0	-1	-1	12	24
C[C@H](CO)N1C[C@H](C)[C@H](CN(C)C(=O)Nc2ccccc2)OCc2cn(nn2)CCCC1=O	-5[16.7 µM]	.	-1	-6	0	.
C/C=C/c1ccc([C@@H]2[C@@H](CNC(=O)C3CC3)N(C(=O)CC)[C@H]2CO)cc1	.	.	0	93*	0	.
COCCN(C[C@H]1N[C@H](CO)[C@@H]1c1ccc(-c2cccc(C#N)c2)cc1)C(C)=O	.	.	-6	.	.	.
Cc1ccc2cc3cc(C(=O)NCCN4CCOCC4)oc3nc2c1	59*	0	.	-8	-8	-2
C[C@H]1CN([C@@H](C)CO)C(=O)c2cccc(NC(=O)Nc3ccc4c(c3)OCO4)c2O[C@H]1CN(C)Cc1ccc(-c2ccccc2)cc1	-10[16.7 µM]	.	-7	-1	7	.
Cc1ccc(N=Nc2c(C)[nH]n(C(N)=S)c2=O)cc1	-64	19	-5	-1	57*	46
C[C@H]1CCCCO[C@@H](CN(C)Cc2ccc(C(F)(F)F)cc2)[C@@H](C)CN([C@@H](C)CO)C(=O)c2cc(NC(=O)Nc3ccc(C(F)(F)F)cc3)ccc2O1	82*[16.7 µM]	.	.	55	-9	.
O=C1c2ccccc2S(=O)(=O)N1CC1CC(c2ccccc2Cl)=NO1 (stereo unspecified)	-58	93*	.	-3	14	94*
O=C(OCC(=O)N1CCc2ccccc2C1)c1c(F)cccc1Cl	.	55*	0	-1	30	115*
Cc1cccc(C(=O)N=c2sccn2C)c1[N+](=O)[O-]	-31	6	3	-1	56*	100*
CCCc1nc2c3ccccc3ccn2c1Cc1cccc(F)c1	-29	14	0	6	46*	.
Cc1cccc(Nc2ncc3c(n2)CC(c2ccco2)CC3=O)c1 (stereo unspecified)	.	1	.	-2	15	17
O=C(CSc1ncn(-c2ccccc2)n1)c1cccs1	-157	?	.	-1	64*	90*
COc1ccc2cc3cc(C(=O)N(C)C4CCCCC4)oc3nc2c1	.	1	.	-4	51*	68
COc1ccccc1C#Cc1ccc2c(c1)O[C@@H](CN(C)Cc1ccncc1)[C@H](C)CN([C@H](C)CO)S2(=O)=O	52*[16.7 µM]	.	-1	4	-1	.
O=C(NCC(=O)N1CCN(c2ccccc2)CC1)c1ccc(Br)o1	-16	-1	-1	11	.	4
CCc1nc2ccccc2c(C(=O)OCC(=O)Nc2cccc(S(=O)(=O)N3CCOCC3)c2)c1C	100*	.	.	1	8	-37
SMILES	HIV Env fusion	Wnt bcat act	ERAP1 HTS inh	Cneo AK release	esBAF inh	MITF act
Clc1ccc(C2=NOC(c3nnc(-c4ccccc4)o3)C2)cc1 (stereo unspecified)	0	-1	2	-2	1	3
Cc1cccc(OCCn2c(=S)[nH]c3ccccc32)c1	.	.	.	27	37	16
Cc1cc(-c2ccncc2)n2ncc(-c3ccccc3)c2n1	-153	19	0	1	17	.
C[C@H]1CCCCO[C@H](CN(C)S(=O)(=O)c2ccccc2)[C@@H](C)CN([C@@H](C)CO)C(=O)c2cc(NS(=O)(=O)c3ccc(Cl)cc3)ccc2O1	26[16.7 µM]	.	-2	0	2	.
Cc1cc(C)c(NC(=S)NC(=O)c2ccccc2)cc1C	-27	34*	0	2	.	.
Cc1ccc(NC(=O)c2cccc3cccnc23)cc1	-82	25	-1	-2	64*	9
COc1ccc(S(=O)(=O)N(C)C[C@@H]2Oc3ccc(NC(=O)C4CCCCC4)cc3CC(=O)N([C@H](C)CO)C[C@@H]2C)cc1	74*[16.7 µM]	.	-2	-1	6	.
Cc1cc(NC(=O)CSCC(=O)Nc2cc(C(F)(F)F)ccc2N2CCCCC2)no1	.	-2	1	2	4	-9
CC(C)c1cn(CC[C@H]2CC[C@H](NC(=O)C3CCC3)[C@@H](CO)O2)nn1	9[16.7 µM]	.	2	-2	10	.
Cc1nnc(SCc2cccc3ccccc23)s1	-23	11	.	-3	64*	76
Cc1ccc(-n2nnnc2-c2cnn(-c3ccc(F)cc3)c2C(F)(F)F)cc1	96*	-8	.	2	-35	.
COc1cc(OC)cc(C(=O)O/N=C(\N)c2cccc(C)c2)c1	-16	5	1	-1	29	52
Cc1cc(=O)oc2cc(OCC(=O)Nc3nccs3)ccc12	-56	38*	-1	-2	17	53
CC(NC(=O)/C(C#N)=C/c1ccc(OCC(=O)O)cc1)c1ccccc1 (stereo unspecified)	1	0	35*	1	-10	.
COC(=O)[C@@H](NC(=O)CN=[N+]=[N-])c1ccccc1	7[16.7 µM]	.	2	-2	.	.
N#CCCN(C(=O)COC(=O)CCc1nc2ccccc2c(=O)[nH]1)c1ccc(F)cc1	.	0	4	-2	-4	2
Cc1noc(C)c1NC(=O)Nc1ccc2c(c1)C(=O)N(C)[C@H]1CC[C@@H](CC(=O)N(C)C)O[C@@H]1CO2	-4[16.7 µM]	.	-3	-5	-2	.
O=C(NCc1ccccc1Cl)c1ccc(CSc2nc3ccncc3[nH]2)cc1	19	1	0	22	5	7

Source: PubChem BioAssay (Broad Institute)
